Here are results for 2 molecules from ChEMBL document CHEMBL1140994, “Ranking the selectivity of PubChem screening hits by activity-based protein profiling: MMP13 as a case study” (Bioorg Med Chem, 2009).

For assay [1], the target named is T1, Stromelysin-3 (Homo sapiens) (UniProt P24347).
T1 sequence (whole entry): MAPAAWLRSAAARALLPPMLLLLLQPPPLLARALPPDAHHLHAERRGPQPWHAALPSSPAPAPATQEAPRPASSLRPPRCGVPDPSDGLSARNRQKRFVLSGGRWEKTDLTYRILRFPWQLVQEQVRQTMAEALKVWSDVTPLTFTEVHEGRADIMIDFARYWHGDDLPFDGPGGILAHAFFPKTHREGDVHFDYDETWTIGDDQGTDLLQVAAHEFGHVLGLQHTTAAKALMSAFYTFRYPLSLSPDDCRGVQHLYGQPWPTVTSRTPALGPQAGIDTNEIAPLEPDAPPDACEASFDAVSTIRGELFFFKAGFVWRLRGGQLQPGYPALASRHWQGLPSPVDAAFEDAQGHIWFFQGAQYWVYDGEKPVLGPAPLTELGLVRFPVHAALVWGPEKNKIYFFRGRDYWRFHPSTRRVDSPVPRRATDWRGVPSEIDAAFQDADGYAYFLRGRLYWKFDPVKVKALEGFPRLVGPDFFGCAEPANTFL
The assay can be described thus: Inhibition of human recombinant MMP11 at 200 uM by HxBPyne probe-based competitive activity based protein profiling assay in presence of 5 uM HxBpane competitor. In a few lines:
(§1)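 Recombinant enzyme at 0.5 μM final in mouse liver soluble proteome (1 mg protein/mL in PBS). HxBPyne probe cocktail 0.5 μM total final, with inhibitor 200 μM or DMSO. Preincubated 30 min on ice, then UV 365 nm for 1 h on ice. Rhodamine-azide click chemistry, 1 h RT in dark. SDS-PAGE with in-gel fluorescence; band intensity given as % of DMSO control.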

Assay [2] concerns the target Matrix metalloproteinase-16 (Homo sapiens) (UniProt P51512). The assay can be described thus: Inhibition of human recombinant MMP16 at 200 uM by HxBPyne probe-based competitive activity based protein profiling assay in presence of 5 uM HxBpane competitor. The procedure, abridged: as §1
Assay [3] has as its target Methionine aminopeptidase 2 (Homo sapiens) (UniProt P50579). The assay can be described thus: Inhibition of human recombinant METAP2 at 200 uM by HxBPyne probe-based competitive activity based protein profiling assay in presence of 200 uM HxBpane competitor. The procedure, abridged: (§2)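 Metalloprotease at 1.6 μM final in PBS, without liver proteome. HxBPyne probe cocktail 20 μM final, with inhibitor 200 μM or DMSO. Preincubated 30 min on ice, then irradiated 365 nm for 1 h on ice. Rhodamine-azide click chemistry, then SDS-PAGE and in-gel fluorescence scanning. Integrated band intensity expressed as % of DMSO control.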

Assay [4] has as its target Matrix metalloproteinase-14 (Homo sapiens) (UniProt P50281). The assay can be described thus: Inhibition of human recombinant MMP14 at 200 uM by HxBPyne probe-based competitive activity based protein profiling assay in presence of 5 uM HxBpane competitor. In a few lines:
as §1

Assay [5] deals with T2, Matrix metalloproteinase-9 (Homo sapiens, UniProt P14780). The assay can be described thus: Inhibition of human recombinant MMP9 by fluorogenic substrate assay. In a few lines:
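Enzyme (MMP8 6 nM, MMP9 2 nM, MMP13 1.5 nM final) preincubated with inhibitor 30 min in 50 mM HEPES pH 7.5, 10 mM CaCl2, 0.05% Brij-35, at RT. Mca-PLGL-Dpa-AR-NH2 added at 5 μM; fluorescence (ex 328/em 393 nm) read each minute for 10 min. Initial rates by linear least squares; IC50 from variable-slope sigmoidal fit. Triplicate; mean with 95% CI.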

For assay [6], the target named is Matrix metalloproteinase-24 (Homo sapiens) (UniProt Q9Y5R2). The assay can be described thus: Inhibition of human recombinant MMP24 at 200 uM by HxBPyne probe-based competitive activity based protein profiling assay in presence of 5 uM HxBpane competitor. In a few lines: as §1
Assay [7] has as its target Endoplasmic reticulum aminopeptidase 2 (Homo sapiens) (UniProt Q6P179). The assay can be described thus: Inhibition of human recombinant L-RAP at 200 uM by HxBPyne probe-based competitive activity based protein profiling assay in presence of 5 uM HxBpane competitor. In a few lines: as §1
For assay [8], the target named is Stromelysin-2 (Homo sapiens) (UniProt P09238). The assay can be described thus: Inhibition of human recombinant MMP10 at 200 uM by HxBPyne probe-based competitive activity based protein profiling assay in presence of 5 uM HxBpane competitor. The procedure, abridged:
as §1

For assay [9], the target named is Matrilysin (Homo sapiens) (UniProt P09237). The assay can be described thus: Inhibition of human recombinant MMP7 at 200 uM by HxBPyne probe-based competitive activity based protein profiling assay in presence of 5 uM HxBpane competitor. The procedure, abridged: as §1
For assay [10], the target named is T2, Matrix metalloproteinase-9. The assay can be described thus: Inhibition of human recombinant MMP9 at 200 uM by HxBP-Rh probe-based competitive activity based protein profiling assay in presence of 200 uM HxBP-alkyne. In a few lines: (§3)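 Enzyme 0.5 μM final, in PBS (ADAMTS4, neprilysin) or in 1 mg/mL mouse liver soluble proteome (MMP9). HxBP-Rh probe 0.5 μM final with 200 μM inhibitor or DMSO. Preincubated 30 min on ice, UV 365 nm 1 h on ice. Deglycosylated with PNGase F, then SDS-PAGE with fluorescence scanning. Activity given relative to DMSO control.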

The target of assay [11] is Macrophage metalloelastase (Homo sapiens) (UniProt P39900). The assay can be described thus: Inhibition of human recombinant MMP12 at 200 uM by HxBPyne probe-based competitive activity based protein profiling assay in presence of 5 uM HxBpane competitor. The procedure, abridged: as §1
Assay [12] concerns the target A disintegrin and metalloproteinase with thrombospondin motifs 4 (Homo sapiens) (UniProt O75173). The assay can be described thus: Inhibition of human recombinant ADAMTS4 at 200 uM by HxBP-Rh probe-based competitive activity based protein profiling assay in presence of 200 uM HxBP-alkyne. The procedure, abridged:
as §3

Assay [13] concerns the target Matrix metalloproteinase-15 (Homo sapiens) (UniProt P51511). The assay can be described thus: Inhibition of human recombinant MMP15 at 200 uM by HxBPyne probe-based competitive activity based protein profiling assay in presence of 5 uM HxBpane competitor. In a few lines:
as §1

Assay [14] addresses Disintegrin and metalloproteinase domain-containing protein 17 (Homo sapiens) (UniProt P78536). The assay can be described thus: Inhibition of human recombinant ADAM17 at 200 uM by HxBPyne probe-based competitive activity based protein profiling assay in presence of 5 uM HxBpane competitor. In a few lines: as §1
The target of assay [15] is Angiotensin-converting enzyme 2 (Homo sapiens) (UniProt Q9BYF1). The assay can be described thus: Inhibition of human recombinant ACE2 at 200 uM by HxBPyne probe-based competitive activity based protein profiling assay in presence of 200 uM HxBpane competitor. The procedure, abridged: as §2
Assay [16] has as its target Neprilysin (Homo sapiens) (UniProt P08473). The assay can be described thus: Inhibition of human recombinant neprilysin at 200 uM by HxBP-Rh probe-based competitive activity based protein profiling assay in presence of 200 uM HxBP-alkyne. In a few lines: as §3

The term IC50 denotes the concentration that inhibits the measured activity by half.

Active and inactive are the calls of the source. The rule behind the calls is not given here.

T2 sequence (P14780 whole entry): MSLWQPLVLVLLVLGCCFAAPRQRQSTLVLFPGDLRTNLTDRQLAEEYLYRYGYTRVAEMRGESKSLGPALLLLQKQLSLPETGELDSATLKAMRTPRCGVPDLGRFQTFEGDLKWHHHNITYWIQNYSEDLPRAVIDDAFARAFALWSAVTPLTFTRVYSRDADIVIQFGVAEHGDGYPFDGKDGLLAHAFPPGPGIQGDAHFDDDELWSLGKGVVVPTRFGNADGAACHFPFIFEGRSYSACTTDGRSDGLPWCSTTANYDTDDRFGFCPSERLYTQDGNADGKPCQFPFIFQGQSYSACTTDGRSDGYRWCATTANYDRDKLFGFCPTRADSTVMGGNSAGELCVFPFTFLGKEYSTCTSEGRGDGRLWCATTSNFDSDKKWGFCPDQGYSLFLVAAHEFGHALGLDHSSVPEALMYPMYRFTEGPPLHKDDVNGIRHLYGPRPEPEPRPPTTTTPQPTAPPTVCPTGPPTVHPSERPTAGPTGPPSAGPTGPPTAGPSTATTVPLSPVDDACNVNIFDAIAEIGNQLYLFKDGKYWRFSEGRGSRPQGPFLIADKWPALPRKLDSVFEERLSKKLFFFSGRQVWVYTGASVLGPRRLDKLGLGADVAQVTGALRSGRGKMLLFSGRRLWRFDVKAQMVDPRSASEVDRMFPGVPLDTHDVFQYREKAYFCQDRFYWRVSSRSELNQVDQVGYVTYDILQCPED
Endoplasmic reticulum aminopeptidase 2 (Homo sapiens), sequence (Q6P179 whole entry): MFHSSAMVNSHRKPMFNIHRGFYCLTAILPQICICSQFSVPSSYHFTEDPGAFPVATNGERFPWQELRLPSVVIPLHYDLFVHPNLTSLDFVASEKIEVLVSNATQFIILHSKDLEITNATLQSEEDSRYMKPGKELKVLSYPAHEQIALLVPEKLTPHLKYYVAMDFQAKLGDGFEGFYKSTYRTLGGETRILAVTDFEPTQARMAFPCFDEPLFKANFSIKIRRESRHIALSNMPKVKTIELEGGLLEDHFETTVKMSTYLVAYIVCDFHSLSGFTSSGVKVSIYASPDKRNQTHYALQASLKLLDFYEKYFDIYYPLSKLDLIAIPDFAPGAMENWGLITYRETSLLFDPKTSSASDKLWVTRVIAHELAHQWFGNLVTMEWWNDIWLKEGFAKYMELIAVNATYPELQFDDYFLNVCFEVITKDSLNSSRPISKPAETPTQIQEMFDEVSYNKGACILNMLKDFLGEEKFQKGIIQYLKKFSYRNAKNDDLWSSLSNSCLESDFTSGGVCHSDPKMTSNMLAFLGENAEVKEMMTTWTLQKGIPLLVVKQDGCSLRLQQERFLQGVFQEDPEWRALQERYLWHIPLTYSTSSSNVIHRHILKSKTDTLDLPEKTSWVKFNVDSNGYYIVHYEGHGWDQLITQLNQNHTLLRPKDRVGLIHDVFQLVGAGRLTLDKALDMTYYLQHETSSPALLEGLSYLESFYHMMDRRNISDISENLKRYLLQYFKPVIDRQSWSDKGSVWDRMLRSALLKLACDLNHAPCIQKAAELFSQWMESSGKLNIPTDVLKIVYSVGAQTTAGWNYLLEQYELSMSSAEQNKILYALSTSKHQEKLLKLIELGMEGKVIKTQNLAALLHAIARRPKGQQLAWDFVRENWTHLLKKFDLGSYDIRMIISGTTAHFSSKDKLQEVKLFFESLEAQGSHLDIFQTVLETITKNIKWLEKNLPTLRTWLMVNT
Matrix metalloproteinase-24 (Homo sapiens), sequence (Q9Y5R2 whole entry): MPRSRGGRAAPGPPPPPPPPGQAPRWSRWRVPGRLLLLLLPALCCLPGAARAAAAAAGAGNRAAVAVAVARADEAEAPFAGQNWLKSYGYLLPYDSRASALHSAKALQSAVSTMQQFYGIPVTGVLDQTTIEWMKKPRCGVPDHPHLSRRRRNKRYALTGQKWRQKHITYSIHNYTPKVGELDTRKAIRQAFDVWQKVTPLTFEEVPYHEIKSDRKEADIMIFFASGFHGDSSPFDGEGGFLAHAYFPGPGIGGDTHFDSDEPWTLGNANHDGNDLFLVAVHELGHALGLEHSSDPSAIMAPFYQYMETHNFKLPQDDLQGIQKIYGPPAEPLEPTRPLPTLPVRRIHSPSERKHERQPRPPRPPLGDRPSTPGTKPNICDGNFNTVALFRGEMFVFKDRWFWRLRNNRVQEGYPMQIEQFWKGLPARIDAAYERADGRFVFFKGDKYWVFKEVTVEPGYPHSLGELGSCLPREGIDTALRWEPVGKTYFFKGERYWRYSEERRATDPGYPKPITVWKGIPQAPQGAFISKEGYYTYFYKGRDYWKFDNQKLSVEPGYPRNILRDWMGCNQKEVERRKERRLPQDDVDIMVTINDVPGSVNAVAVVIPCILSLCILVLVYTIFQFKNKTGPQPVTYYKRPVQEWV
Methionine aminopeptidase 2 (Homo sapiens), sequence (P50579 2-478 limits assumed): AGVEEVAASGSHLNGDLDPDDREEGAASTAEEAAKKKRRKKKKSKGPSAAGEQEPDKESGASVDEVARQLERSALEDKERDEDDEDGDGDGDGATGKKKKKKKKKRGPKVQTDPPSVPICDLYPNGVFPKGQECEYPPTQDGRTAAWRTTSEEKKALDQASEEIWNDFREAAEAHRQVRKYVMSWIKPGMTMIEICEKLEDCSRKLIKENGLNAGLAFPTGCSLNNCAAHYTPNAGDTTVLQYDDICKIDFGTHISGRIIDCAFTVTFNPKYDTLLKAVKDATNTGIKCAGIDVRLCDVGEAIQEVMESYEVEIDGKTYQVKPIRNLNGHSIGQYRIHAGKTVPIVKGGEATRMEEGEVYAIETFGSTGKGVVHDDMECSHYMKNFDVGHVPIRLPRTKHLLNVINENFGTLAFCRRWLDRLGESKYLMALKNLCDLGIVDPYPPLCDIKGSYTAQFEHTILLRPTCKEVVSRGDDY
Stromelysin-2 (Homo sapiens), sequence (P09238 99-476 limits assumed): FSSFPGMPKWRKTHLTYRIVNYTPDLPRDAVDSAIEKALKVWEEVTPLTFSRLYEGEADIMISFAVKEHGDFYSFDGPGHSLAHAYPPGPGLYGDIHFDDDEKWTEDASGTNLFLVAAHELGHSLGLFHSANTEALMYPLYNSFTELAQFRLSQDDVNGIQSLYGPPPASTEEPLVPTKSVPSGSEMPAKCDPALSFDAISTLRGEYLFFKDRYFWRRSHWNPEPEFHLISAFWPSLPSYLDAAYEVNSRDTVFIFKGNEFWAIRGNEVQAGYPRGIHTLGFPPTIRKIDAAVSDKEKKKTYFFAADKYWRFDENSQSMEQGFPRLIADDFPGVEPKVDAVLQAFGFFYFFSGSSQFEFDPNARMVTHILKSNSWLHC
Angiotensin-converting enzyme 2 (Homo sapiens), sequence (Q9BYF1 18-805 limits assumed): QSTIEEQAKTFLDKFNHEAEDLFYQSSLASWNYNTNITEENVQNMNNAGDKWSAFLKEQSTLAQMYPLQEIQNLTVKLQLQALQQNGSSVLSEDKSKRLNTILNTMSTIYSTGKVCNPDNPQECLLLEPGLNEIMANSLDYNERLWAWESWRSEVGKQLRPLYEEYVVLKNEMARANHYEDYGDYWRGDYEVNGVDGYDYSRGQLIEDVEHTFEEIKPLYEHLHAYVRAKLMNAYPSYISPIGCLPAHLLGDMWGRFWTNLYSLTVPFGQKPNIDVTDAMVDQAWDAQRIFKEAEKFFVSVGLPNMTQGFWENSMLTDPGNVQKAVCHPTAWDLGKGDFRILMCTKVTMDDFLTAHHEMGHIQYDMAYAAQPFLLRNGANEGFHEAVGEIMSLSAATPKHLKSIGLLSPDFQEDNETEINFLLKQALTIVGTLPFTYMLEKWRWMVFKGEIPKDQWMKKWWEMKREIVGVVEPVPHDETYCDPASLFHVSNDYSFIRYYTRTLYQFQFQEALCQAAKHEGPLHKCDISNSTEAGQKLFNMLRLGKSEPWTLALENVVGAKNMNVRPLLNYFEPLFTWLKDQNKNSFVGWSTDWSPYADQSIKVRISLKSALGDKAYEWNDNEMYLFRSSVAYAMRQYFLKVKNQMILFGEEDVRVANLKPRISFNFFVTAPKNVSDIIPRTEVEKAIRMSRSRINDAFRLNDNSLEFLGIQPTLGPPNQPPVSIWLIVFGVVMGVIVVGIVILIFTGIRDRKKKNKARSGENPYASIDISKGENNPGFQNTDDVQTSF
Macrophage metalloelastase (Homo sapiens), sequence (P39900 106-470 limits assumed): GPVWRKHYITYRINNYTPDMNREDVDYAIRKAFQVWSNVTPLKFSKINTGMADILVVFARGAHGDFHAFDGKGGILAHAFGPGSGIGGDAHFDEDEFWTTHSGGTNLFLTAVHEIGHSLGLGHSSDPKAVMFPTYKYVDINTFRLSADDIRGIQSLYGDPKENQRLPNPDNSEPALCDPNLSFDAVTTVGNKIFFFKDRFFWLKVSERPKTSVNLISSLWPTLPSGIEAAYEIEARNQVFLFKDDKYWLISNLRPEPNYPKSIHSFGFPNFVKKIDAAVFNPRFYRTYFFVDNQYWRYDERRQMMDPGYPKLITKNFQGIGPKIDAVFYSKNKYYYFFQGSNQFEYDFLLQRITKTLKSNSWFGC
Matrix metalloproteinase-15 (Homo sapiens), sequence (P51511 132-669 limits assumed): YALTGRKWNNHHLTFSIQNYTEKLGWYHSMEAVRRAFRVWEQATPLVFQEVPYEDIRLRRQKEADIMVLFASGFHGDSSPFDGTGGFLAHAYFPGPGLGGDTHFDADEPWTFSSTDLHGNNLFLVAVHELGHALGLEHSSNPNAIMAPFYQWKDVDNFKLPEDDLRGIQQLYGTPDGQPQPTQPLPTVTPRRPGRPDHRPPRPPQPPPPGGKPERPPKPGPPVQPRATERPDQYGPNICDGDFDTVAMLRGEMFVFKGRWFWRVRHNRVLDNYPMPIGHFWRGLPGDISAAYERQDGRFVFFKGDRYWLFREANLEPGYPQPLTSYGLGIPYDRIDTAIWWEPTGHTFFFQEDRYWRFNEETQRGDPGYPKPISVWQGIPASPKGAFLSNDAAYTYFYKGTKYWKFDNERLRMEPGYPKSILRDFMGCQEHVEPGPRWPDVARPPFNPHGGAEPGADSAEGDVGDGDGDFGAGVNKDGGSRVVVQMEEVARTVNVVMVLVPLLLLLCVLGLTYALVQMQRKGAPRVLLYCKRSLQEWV

Turning to `COc1ccc(CSc2nc(C)cc(O)n2)cc1`, the outcome in [1], in assay [2], in [3], in assay [4], in assay [6] and in assay [7] was inactive. Also, the outcome in assay [8], in assay [9], in assay [10], in assay [11], in assay [12] and in assay [13] was inactive. Also, the result in assay [14], in assay [15] and in assay [16] was inactive. Moreover, in [5], the IC50 is over 100 µM.

Take `Oc1nc(SCc2ccc(Cl)cc2)nc2c1CCC2`: the result in assay [1], in assay [2], in [3], in assay [4], in [6] and in assay [7] was inactive. Further, the result in [8], in assay [9], in assay [10], in [11], in assay [12] and in [13] was inactive. For the same molecule, the result in assay [14], in assay [15] and in [16] was inactive. In addition, the IC50 in [5] was over 100 µM.
